Shown are actives, neighbours in structure and some others; about 3.4% of the full set was active somewhere.
GPR7 antagonist: blocks human GPR7 receptor signaling. 290,000 tested, 1.1% active. AID 1861. inhibition, % at 4.4 µM. GPR7-expressing cells, fluorescence antagonist assay; in the data active = inhibition above about 16%, passing the limit was not always enough;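 also: cells stimulated with the agonist NPW; 0% = agonist with vehicle and 100% = vehicle without agonist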
Target sequence (P48145 whole entry, looked up): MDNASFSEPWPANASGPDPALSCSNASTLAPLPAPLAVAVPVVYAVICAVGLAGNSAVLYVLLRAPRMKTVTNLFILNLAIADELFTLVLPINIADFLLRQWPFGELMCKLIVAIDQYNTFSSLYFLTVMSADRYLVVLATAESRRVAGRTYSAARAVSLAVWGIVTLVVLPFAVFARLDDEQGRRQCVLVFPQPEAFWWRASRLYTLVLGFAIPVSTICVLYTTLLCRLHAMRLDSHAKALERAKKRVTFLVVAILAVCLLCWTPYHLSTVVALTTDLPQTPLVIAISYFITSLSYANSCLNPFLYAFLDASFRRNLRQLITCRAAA
TRPML3 ag: human mucolipin-3 channel agonism. Q8TDD5. HEK293 TRPML3-YFP, Fluo-8 calcium fluorescence; 100% = the carbachol control signal. activation, % at 3 µM. 220,000 tested, 0.29% active;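 active = activation above its plate's cutoff, the mean activation of the plate's test wells plus 3 SD, cut at about 12% in these data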;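 also: 0% = DMSO only wells and 100% = carbachol wells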
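Material: HEK293 cells stably carrying human TRPML3-YFP; compound dosing: single dose, 3 µM final nominal compound, 0.3% DMSO final; incubation: 1-h 37 °C dye load, 5-s basal, 120-s post-compound reads; technique: Fluo-8 intracellular calcium fluorescence, excitation 470-495 nm, emission 515-575 nm; read-out basis: percent activation from peak-to-basal fluorescence ratio, scaled between DMSO and carbachol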
TAAR1 antag: human TAAR1 antagonism. Q96RJ0. CHO RD-HGA16 TAAR1, Fluo-8 calcium fluorescence, antagonist. inhibition, % at 3 µM. 360,000 tested, 1.5% active. AID 624466;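 active = inhibition above a per-plate cutoff, the mean inhibition of test compounds on that plate plus 3 SD, cut at about 49% in these data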;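 also: 0% = DMSO plus EC80 beta-PEA response and 100% = DMSO alone without agonist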
Target sequence (Q96RJ0 whole entry, looked up): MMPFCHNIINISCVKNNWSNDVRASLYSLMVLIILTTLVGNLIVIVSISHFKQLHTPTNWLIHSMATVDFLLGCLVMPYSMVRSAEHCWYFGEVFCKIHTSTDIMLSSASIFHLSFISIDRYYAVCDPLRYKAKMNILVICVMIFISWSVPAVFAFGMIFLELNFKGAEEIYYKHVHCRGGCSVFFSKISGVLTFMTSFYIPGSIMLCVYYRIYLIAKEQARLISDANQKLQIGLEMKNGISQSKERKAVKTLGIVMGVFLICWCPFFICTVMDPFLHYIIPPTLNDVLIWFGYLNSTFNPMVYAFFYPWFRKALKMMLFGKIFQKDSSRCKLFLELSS
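Assay system: CHO-derived RD-HGA16 cells stably expressing human TAAR1 plus Gα16. Timing: 140 s kinetic read after compound, 140 s after agonist. Technique: kinetic Fluo-8 calcium fluorescence measurement. Measure: % inhibition of agonist calcium response.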
zfTRPN1 agonist: agonists of zebrafish TRPN1 channel | HEK293 zebrafish TRPN1-YFP, Fluo-8 calcium fluorescence; 100% = response to 87 µM carbachol | activation, % at 3 µM | 220,000 tested, 0.18% active | AID 1424;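 active = activation above its plate's cutoff, the mean activation of test wells on that plate plus 3 SD, cut at about 19% in these data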;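 also: 0% = DMSO alone and 100% = 87 µM carbachol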
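Material: zebrafish TRPN1-YFP in HEK293 cells; Doses: single test compound dose, 3 µM nominal, 0.3% DMSO; Timing: dye loading 1 h at 37 °C, then 30 min room temperature; Technique: intracellular calcium fluorescence with Fluo-8; Benchmarks: high carbachol 87 µM, low DMSO alone.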
TAAR1 ag: human TAAR1 agonism | Q96RJ0 | AID 624467 | CHO RD-HGA16 TAAR1, Fluo-8 calcium fluorescence; vehicle wells 0%, saturating PEA agonist 100% | 360,000 tested, 0.99% active | activation, % at 3 µM;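 active = activation above the mean activation of all test compounds in the run plus 3 SD, cut at about 38% in these data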
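Repeats: no replicates (n 1) | Material: CHO-derived RD-HGA16 cells with stable Gα16 and human TAAR1 | Technique: Kinetic Fluo-8 calcium fluorescence | Schedule: 17-24 h seeding, 75 min 37 °C dye, 30 min RT | Evaluation: % activation from peak over basal fluorescence ratio, DMSO-to-PEA scaled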
LANA-H2A inh: blocks KSHV LANA binding to histone H2A/H2B | Q9QR71 | cell-free LANA-H2A/H2B peptide, fluorescence polarization | inhibition, % (no concentration beside the values) | 320,000 tested, 0.6% active | AID 2629; in the data active = inhibition mostly above about 10%, no sharp cut-off; inactive = mostly below about 6.7%
TAAR1 ag confirm: human TAAR1 agonism, confirmed; shares compounds with TAAR1 ag; CHO RD-HGA16 TAAR1, Fluo-8 calcium fluorescence; scaled: DMSO 0%, maximal phenethylamine 100%; activation, % at 3 µM; 2,400 tested, 82% active;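 active = activation above a cutoff set at the run's mean compound activation plus 3 SD, cut at about 39% in these data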
Ga16 ag counter: nonselective agonism, TAAR1 counter-screen; CHO-Ga16 parental, Fluo-8 calcium fluorescence; normalized to maximal ATP response, DMSO zero; activation, % at 3 µM; shares compounds with TAAR1 ag; 2,400 tested, 50% active;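 active = activation above the run cutoff, the mean activation over all tested wells plus 3 SD, cut at about 12% in these data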;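 also: 0% = DMSO wells and 100% = maximal ATP response on the peak over basal ratio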
TAAR1 desensitize: TAAR1 response desensitization, agonist counter-screen; CHO RD-HGA16 hTAAR1, Fluo-8 calcium, beta-PEA response inhibition; 2,400 tested, 46% active; inhibition, % at 3 µM; shares compounds with TAAR1 ag;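 active = inhibition above the run cutoff, the mean inhibition of all test compounds plus 3 SD, cut at about 49% in these data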;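 also: beta-PEA stimulus applied at its EC80; loss of beta-PEA calcium signal after compound pretreatment read as receptor desensitization; 0% = DMSO with beta-PEA at EC80 and 100% = DMSO alone without agonist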
Ga16 nonsel ant: counter-screen for TAAR1 agonists: nonselective Ga16 antagonists; AID 651952; CHO-Ga16 ATP-induced calcium, Fluo-8 fluorescence; 2,400 tested, 39% active; inhibition, % at 3 µM; shares compounds with TAAR1 ag;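 active = inhibition above the plate's mean compound inhibition plus 3 SD, computed per plate, cut at about 22% in these data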;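 also: 0% = EC80 ATP with DMSO and 100% = DMSO wells without ATP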
* = called active by the depositor; ! = repeats disagree.

What do the screens show for `CN1OC[C@@H]2CN(C(=S)NCCc3ccccc3)[C@H](c3ccc(-n4ccnc4)cc3)C[C@@H]21`?
TAAR1 antag: -8; TAAR1 ag: 47*; TAAR1 ag confirm: 49*; Ga16 ag counter: 7; TAAR1 desensitize: 6; Ga16 nonsel ant: 10

Results for COC(=O)Cc1nnn2c1CC(OC)c1ccccc1-2 (centres undefined) ?
TAAR1 antag: -30; TAAR1 ag: 2

How did CCCOc1ccc(-c2c(C(=O)N/N=C(\C)c3cccs3)nnn2-c2nonc2N)cc1 do in these assays?
GPR7 antagonist: -12; TAAR1 antag: -20; TAAR1 ag: 53*; LANA-H2A inh: 0; TAAR1 ag confirm: 56*; Ga16 ag counter: 22*; TAAR1 desensitize: 2; Ga16 nonsel ant: 4

How did Cc1cc(N/N=C/c2ccccc2O)c2ccccc2n1 do in these assays?
GPR7 antagonist: 0; LANA-H2A inh: -2; Ga16 ag counter: 3; Ga16 nonsel ant: 13

How did OCCNc1nc(Nc2cccc(O)c2)nc2ccccc12 do in these assays?
GPR7 antagonist: -12; TRPML3 ag: 1; TAAR1 antag: 84*; zfTRPN1 agonist: 0; TAAR1 ag: 97*; LANA-H2A inh: -3; TAAR1 ag confirm: 101*; Ga16 ag counter: 1; TAAR1 desensitize: 98*; Ga16 nonsel ant: 7

Results for CCOC(=O)c1cnc2ccc(Br)cc2c1NCCO ?
GPR7 antagonist: 4; TRPML3 ag: 1; TAAR1 antag: -19; zfTRPN1 agonist: 2; TAAR1 ag: 4; LANA-H2A inh: -2

What do the screens show for `C/C(CC(=O)Nc1ccc([N+](=O)[O-])cc1)=N\NC(=O)c1ccccc1[N+](=O)[O-]`?
GPR7 antagonist: 8; TAAR1 antag: -24; TAAR1 ag: 1; LANA-H2A inh: 4

How did CCN(CC)C(=O)[C@H]1C[C@@H]2[C@H](C[C@@H](c3ccccc3)[C@H]1C)N(c1ccc(F)cc1)C(=O)N2C/C=C(\C)CCC=C(C)C do in these assays?
TAAR1 antag: -15; TAAR1 ag: -1

Results for COc1ccc(C(CNC(=O)c2ccco2)N2CCCC2)cc1 (centres undefined) ?
TAAR1 antag: 5; TAAR1 ag: 3; LANA-H2A inh: 1

Results for CCCCCN=C(C)c1c(O)c2ccccc2oc1=O ?
GPR7 antagonist: 8; TRPML3 ag: 0; TAAR1 antag: 16; zfTRPN1 agonist: -1; TAAR1 ag: 58*; LANA-H2A inh: -2; TAAR1 ag confirm: 58*; Ga16 ag counter: 2; TAAR1 desensitize: 12; Ga16 nonsel ant: 2

Results for Cc1cc(C(=O)OC(C)C(=O)NC2CCCCC2C)c2ccccc2n1 (centres undefined) ?
TAAR1 antag: -14; TAAR1 ag: 1

Results for CCOC(=O)c1c(NC(=O)CSc2nnc(C)s2)sc2c1CCC(C)C2 (centres undefined) ?
GPR7 antagonist: 0; TRPML3 ag: 1; TAAR1 antag: 3; zfTRPN1 agonist: -1; TAAR1 ag: 29; LANA-H2A inh: -3

Results for O=C(Nc1ccccc1C(=O)NCCc1ccccc1)c1ccco1 ?
GPR7 antagonist: -6; TRPML3 ag: -1; TAAR1 antag: 43; zfTRPN1 agonist: 0; TAAR1 ag: 60*; LANA-H2A inh: 0; TAAR1 ag confirm: 69*; Ga16 ag counter: 5; TAAR1 desensitize: 60*; Ga16 nonsel ant: 24*

How did C=CCN(Cc1ccc(OC)c(OC)c1)C(=O)c1cc2cc(F)ccc2[nH]1 do in these assays?
GPR7 antagonist: 0; TAAR1 antag: 17; TAAR1 ag: 1; LANA-H2A inh: -1

What do the screens show for `Cc1ccc(NC(=O)c2cccc(S(=O)(=O)Nc3c(C)n(C)n(-c4ccccc4)c3=O)c2)cc1C`?
TAAR1 antag: -6; TAAR1 ag: 4

What do the screens show for `CCc1ccc(C2NC(C(=O)O)CS2)cc1` (centres undefined)?
GPR7 antagonist: -7; TRPML3 ag: 0; zfTRPN1 agonist: -1

What do the screens show for `O=C(Nc1ccccc1)c1nnsc1S(=O)c1ccc(Cl)cc1` (centres undefined)?
GPR7 antagonist: 4; TRPML3 ag: 3; TAAR1 antag: 96*; zfTRPN1 agonist: 3; TAAR1 ag: 68*; LANA-H2A inh: -3; TAAR1 ag confirm: 49*; Ga16 ag counter: 23*; TAAR1 desensitize: 81*; Ga16 nonsel ant: 38*

Results for NC(=O)c1ncn([C@@H]2O[C@H](C(=O)N[C@H](Cc3c[nH]c4ccccc34)C(=O)N3CCN(C(=O)C4CC4)CC3)[C@@H](O)[C@H]2O)n1 ?
TAAR1 antag: -16; TAAR1 ag: 2

Results for COc1ccc(S(=O)(=O)n2nc(OC(=O)c3cccs3)cc2N)cc1 ?
GPR7 antagonist: -1; TRPML3 ag: -1; TAAR1 antag: -6; zfTRPN1 agonist: -1; TAAR1 ag: 53*; LANA-H2A inh: 5; TAAR1 ag confirm: 20; Ga16 ag counter: 5; TAAR1 desensitize: 6; Ga16 nonsel ant: 14

What do the screens show for `CN(NS(=O)(=O)c1ccccc1)C(=O)c1ccccc1`?
TAAR1 antag: -27; TAAR1 ag: 3

Results for COc1ccccc1CNC(=O)CC1C(=O)NCCN1C1Cc2ccccc2C1 (centres undefined) ?
GPR7 antagonist: 3; TAAR1 antag: 19; TAAR1 ag: 70*; LANA-H2A inh: -6; TAAR1 ag confirm: 72*; Ga16 ag counter: 5; TAAR1 desensitize: 3; Ga16 nonsel ant: -2

Results for O=C(COC(=O)c1cc2ccccc2cc1O)NCc1ccccc1 ?
TAAR1 antag: 83*; TAAR1 ag: 87*; LANA-H2A inh: -3; TAAR1 ag confirm: 2; Ga16 ag counter: 29*; TAAR1 desensitize: 6; Ga16 nonsel ant: 22*
